Experimental data from publication PMC3220747 (ACS chemical biology, 2011).
Entries after “also recorded” stand apart in the source; their conditions may differ. Where two headings read alike, the source gives them in different places.

What was measured:
MDA-MB-231 cells [1] = experiment: Transwell; format: cell-based, human
How it was run: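 Wells were fibronectin-coated (30 ng μL⁻¹, 4°C overnight). Cells serum-starved 4 h were seeded at 5×10⁴ in 0.1% FBS medium with compound or DMSO in the upper chamber, with 10% FBS RPMI-1640 plus compound or 1% DMSO below, for 8 h at 37°C. Non-migrated cells were scraped off; filters were methanol-fixed 30 min and hematoxylin-stained 1 h. Cells in ten 200× fields were counted and averaged over three independent experiments.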

uPAR [2] = target: T1, uPAR (Homo sapiens, UniProt Q03405); experiment: Fluorescence polarization; format: binding
MDA-MB-231 cells [3] = experiment: Adhesion assay; format: cell-based, human
How it was run: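 Wells coated overnight at 4°C with fibronectin (15 ng μl⁻¹) or vitronectin, then blocked 1 h with 0.5% BSA/PBS. Cells were serum-starved 3 h, trypsinized, and held at 2.5×10⁵ cells ml⁻¹ in 0.1% FBS DMEM with test compound or DMSO for 90 min at 37°C. After three PBS washes, remaining adherent cells were quantified by MTT.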

[4] = target: uPA binding to uPAR of MDA-MB-231 tumor cells (Homo sapiens, UniProt Q03405); experiment: Immunofluorescence imaging of cell surface uPA and uPAR; format: cell-based
[5] = system: MDA-MB-231 cells lacking uPAR; experiment: Invasion assay with siRNA knockdown of uPAR; format: cell-based, human; settings: MDA-MB-231 with siRNA knockdown of uPAR
How it was run: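 Cells were transfected with uPAR siRNA, control siRNA or transfection reagent alone. After 48 h, knockdown was checked by immunoblot: 20 µg lysate on 12% SDS-PAGE, anti-uPAR probe, actin as loading control. Invasion without or with test compound then used fibronectin-coated transwells, with 0.1% FBS medium above and 10% FBS below, for 16 h at 37°C. Invaded cells were counted.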

MDA-MB-231 cells [6] = experiment: Cytotoxicity / cell proliferation; format: cell-based, human
How it was run: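 MDA-MB-231 cells were exposed to test compound at the same concentrations and for the same incubation time as the transwell motility assay. MTT was added 2 h before measurement.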

MDA-MB-231 cells [7] = experiment: Wound healing assay; format: cell-based, human; settings: MDA-MB-231, 16 h
How it was run: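 Confluent MDA-MB-231 monolayers were scratched with a pipette tip, washed, and cultured in complete medium containing test compound. The gap between wound edges was measured in three random regions immediately after wounding and at 16 h.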

MDA-MB-231 cells [8] = experiment: Invasion assay; format: cell-based, human; settings: for number of cells able to invade through the membrane: MDA-MB-231, increasing concentration
How it was run: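 Insert undersides were coated overnight at 4°C with 30 ng μl⁻¹ fibronectin, and filters were equilibrated 2 h in serum-free medium. Cells serum-starved 4 h were seeded at 5×10⁴ in 0.1% FBS medium with compound in the upper chamber, with 10% FBS medium plus compound or DMSO below. After 16 h at 37°C, 5% CO₂, filters were methanol-fixed and hematoxylin-stained. Invaded cells were counted in ten 200× fields.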

[9] = target: uPAR·uPA interaction (uPAR binding to uPAATF) (Homo sapiens, UniProt Q03405); experiment: Microtiter-based ELISA, uPAR binding to immobilized uPAATF; settings: for concentration-dependent inhibition of uPAR binding to uPAATF (ELISA): serial dilutions; for activity in the ELISA at single concentration: 50 μM
How it was run: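 Microtiter wells coated with uPAATF (purified by SP Sepharose […] exchange). Blocking used a 1:1 mix of Superblock in PBS with 0.04 M NaH₂PO₄/0.3 M NaCl buffer. uPAR binding was tested against serial dilutions of test compound. After incubation and washes, bound uPAR was detected with biotinylated antibody uPA1310 in 1% BSA/PBS for 1–2 h.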

uPAR [10] = target: T1, uPAR; experiment: Direct binding of IPR-456 to uPAR by FP; settings: 10 μM GFD
[11] = target: uPAR·uPA interaction (suPAR277 and uPAATF) (Homo sapiens, UniProt Q03405); experiment: Surface plasmon resonance; format: binding; settings: for SPR response with increasing concentration of compound: 5 to 100 μM
How it was run: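 uPA amino-terminal fragment was amine-coupled to a CM5 chip at about 100 RU. Soluble uPAR (residues 1–277, expressed in Drosophila S2 cells) was injected with or without test compound (5–100 μM final, 5% DMSO) in HBS-EP plus 5% DMSO. Flow was 20 μL min⁻¹, with 180 s association and 90 s dissociation, and 5 mM HCl regeneration. DMSO-only protein controls were interleaved. IC50 was estimated from the plots.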

[12] = read-out: IC50, inhibition of uPAATF binding to uPAR (ELISA)

Chain of uPAR·uPA interaction (uPAR binding to uPAATF) (Q03405 23-299): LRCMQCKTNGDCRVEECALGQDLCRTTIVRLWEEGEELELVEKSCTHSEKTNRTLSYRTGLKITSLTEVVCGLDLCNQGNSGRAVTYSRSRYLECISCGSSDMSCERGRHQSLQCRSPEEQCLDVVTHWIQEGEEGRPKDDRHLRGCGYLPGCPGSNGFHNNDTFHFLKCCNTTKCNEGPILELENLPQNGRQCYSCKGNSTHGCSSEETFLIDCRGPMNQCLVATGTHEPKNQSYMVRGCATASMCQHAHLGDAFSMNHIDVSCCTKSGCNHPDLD
Chain of uPAR·uPA interaction (suPAR277 and uPAATF) (Q03405 23-299): as above
T1 sequence (Q03405 23-299): as above
Chain of uPA binding to uPAR of MDA-MB-231 tumor cells (Q03405 23-305 limits assumed): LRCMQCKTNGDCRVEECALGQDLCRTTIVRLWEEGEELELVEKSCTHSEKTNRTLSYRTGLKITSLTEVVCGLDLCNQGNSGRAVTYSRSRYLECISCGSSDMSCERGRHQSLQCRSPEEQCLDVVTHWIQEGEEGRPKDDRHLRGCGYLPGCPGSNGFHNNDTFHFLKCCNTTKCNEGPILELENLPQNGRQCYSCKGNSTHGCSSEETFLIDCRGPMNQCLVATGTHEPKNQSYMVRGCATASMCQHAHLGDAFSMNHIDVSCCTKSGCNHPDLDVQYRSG

## CC1CC(C)CN(c2cc(Nc3ccccc3C(=O)O)c3c4c(onc24)-c2ccccc2C3=O)C1 (stereo not shown) [IPR-456, 2-((3-(3,5-Dimethylpiperidin-1-yl)-6-oxo-6H-anthra[1,9-cd]isoxazol-5-yl)amino)benzoic acid]
MDA-MB-231 cells [1]
  effect on migration (Boyden chamber): blocked migration very weakly
uPAR [2]
  Ki: 0.14 µM
uPAR [2]; 0.78 μM to 100 μM
  concentration-dependent displacement of GFD-FAM: displace GFD-FAM in a concentration-dependent manner
uPAR [2]; single concentration of 50 μM
  inhibition / binding in initial FP screen: highest inhibition
MDA-MB-231 cells [3]; fibronectin-coated wells
  effect on cell adhesion: no effect on cell adhesion
MDA-MB-231 cells [3]; vitronectin-coated wells
  effect on cell adhesion: no effect on cell adhesion
[4]
  IC50: 8 µM
[4]; MDA-MB-231
  uPAR immunostaining at the cell surface: no change in the immunostaining pattern of uPAR
[4]; MDA-MB-231, compound added 30 min prior to immunostaining
  uPA staining at the cell surface: significant concentration-dependent reduction of uPA staining
[5]
  effect on invasion of cells lacking uPAR: no effect on invasion
MDA-MB-231 cells [6]; MDA-MB-231, 200 μM
  toxicity within the timeframe of the invasion experiment: minimal toxicity
MDA-MB-231 cells [6]; MDA-MB-231, up to 100 μM
  toxicity within the timeframe of the invasion experiment: no toxicity
MDA-MB-231 cells [6]; same concentrations and incubation time as migration assays
  cytotoxicity in the migration assays: Neither assay exhibited any cell cytotoxicity
MDA-MB-231 cells [7]
  effect on migration (wound healing): little effect on migration
MDA-MB-231 cells [8]; MDA-MB-231
  inhibition of invasion: about 60%
MDA-MB-231 cells [8]
  number of cells able to invade through the membrane: concentration-dependent reduction
[9]
  concentration-dependent inhibition of uPAR binding to uPAATF (ELISA): complete concentration-dependent inhibition
uPAR [10]
  change of polarization with increasing uPAR in the presence of GFD: no increase in the polarization was detected

## CC1CC(C)CN(c2cc(NCCC(=O)O)c3c4c(onc24)-c2ccccc2C3=O)C1 (stereo not shown) [IPR-763]
[11]
  IC50 estimated from SPR plots, compared with ELISA: nearly identical to those observed in the ELISA
  SPR response with increasing concentration of compound: concentration-dependent decrease in the response
[9]
  activity in the ELISA at single concentration: strong activity
  concentration-dependent inhibition of uPAR binding to uPAATF (ELISA): concentration-dependent inhibition
[9]; [12]
  IC50: 20 µM

## O=C(O)c1cccc(Nc2cc(N3CCCCCC3)c3noc4c3c2C(=O)c2ccccc2-4)c1 [IPR-803, 3-((3-(Azepan-1-yl)-6-oxo-6H-anthra[1,9-cd]isoxazol-5-yl)amino)benzoic acid]
MDA-MB-231 cells [6]; MDA-MB-231, increasing concentration
  effect on cell proliferation / cytotoxicity: concentration dependent inhibition of MDA-MB-231 cell proliferation; also recorded: some cytotoxicity
[11]
  IC50: 10 µM
  IC50 estimated from SPR plots, compared with ELISA: nearly identical to those observed in the ELISA
  SPR response with increasing concentration of compound: concentration-dependent decrease in the response
MDA-MB-231 cells [8]
  number of cells able to invade through the membrane: concentration-dependent reduction
[9]
  IC50: 10 µM
  activity in the ELISA at single concentration: strong activity
  concentration-dependent inhibition of uPAR binding to uPAATF (ELISA): concentration-dependent inhibition

## CC1CCN(c2cc(Nc3ccc(C(=O)O)cc3)c3c4c(onc24)-c2ccccc2C3=O)CC1 [IPR-808]
[9]
  activity in the ELISA at single concentration: strong activity
  concentration-dependent inhibition of uPAR binding to uPAATF (ELISA): concentration-dependent inhibition
[9]; [12]
  IC50: 30 µM
